Test results taken from ChEMBL document CHEMBL4196121, “Meridianin D Analogues Display Antibiofilm Activity against MRSA and Increase Colistin Efficacy in Gram-Negative Bacteria” (ACS Med Chem Lett, 2018).
In brackets after ≈: the same amount, converted by molar mass. Activity calls are given as the source filed them. The calls are words filed in the database; no cut-off is given here.

What was measured:
Staphylococcus aureus [1] = assay: Inhibition of biofilm formation in methicillin-resistant Staphylococcus aureus ATCC 43300 after 24 hrs by crystal violet staining based method; format: functional, organism-based; conditions: for IC50: ATCC 43300, 24 h
How it was run: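 Read-out is the IC50, taken as the compound concentration that inhibits 50% of MRSA 43300 biofilm formation.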

Acinetobacter baumannii [2] = assay: Antibacterial activity against Acinetobacter baumannii isolate 5075 after 16 hrs by broth microdilution assay; format: organism-based
Acinetobacter baumannii [3] = assay: Antibacterial activity against Acinetobacter baumannii isolate 3941 after 16 hrs by broth microdilution assay; format: organism-based
Klebsiella pneumoniae [4] = assay: Antibacterial activity against Klebsiella pneumoniae isolate B9 after 16 hrs by broth microdilution assay; conditions: in vivo
Acinetobacter baumannii [5] = assay: Antibacterial activity against Acinetobacter baumannii ATCC 17978 after 16 hrs by broth microdilution assay; format: organism-based
Acinetobacter baumannii [6] = assay: Antibacterial activity against Acinetobacter baumannii ATCC 19606 after 16 hrs by broth microdilution assay; format: organism-based, ATCC 19606 = CIP 70.34 = JCM 6841
Escherichia coli [7] = assay: Antibacterial activity against Escherichia coli ATCC 25922 expressing mcr1 gene after 16 hrs by broth microdilution assay; format: organism-based; conditions: in vitro
Acinetobacter baumannii [8] = assay: Antibacterial activity against Acinetobacter baumannii isolate 4106 after 16 hrs by broth microdilution assay; format: organism-based
Escherichia coli [9] = assay: Antibacterial activity against Escherichia coli ATCC 25922 after 16 hrs by broth microdilution assay; format: organism-based
Acinetobacter baumannii [10] = assay: Antibacterial activity against Acinetobacter baumannii ATCC 17978 expressing mcr1 gene after 16 hrs by broth microdilution assay; format: organism-based; conditions: in vitro
Klebsiella pneumoniae [11] = assay: Antibacterial activity against Klebsiella pneumoniae ATCC 2146 expressing NDM1 gene after 16 hrs by broth microdilution assay; format: organism-based
Klebsiella pneumoniae [12] = assay: Antibacterial activity against Klebsiella pneumoniae isolate C3 after 16 hrs by broth microdilution assay
Staphylococcus aureus [13] = assay: Antibacterial activity against methicillin-resistant Staphylococcus aureus ATCC 43300 after 16 hrs by broth microdilution assay; format: functional; conditions: ATCC 43300, 16 h
Staphylococcus aureus [14] = assay: Antibiofilm activity against methicillin-resistant Staphylococcus aureus ATCC 43300 assessed induction of dispersion of preformed biofilm after 24 hrs by crystal violet staining based method; format: functional, organism-based; conditions: ATCC 43300, 24 h
Staphylococcus aureus [15] = assay: Potentiation of vancomycin-induced antibacterial activity against methicillin-resistant Staphylococcus aureus ATCC 43300 assessed as dispersion of preformed biofilm after 24 hrs by crystal violet staining based method; format: functional, organism-based; conditions: ATCC 43300, 24 h

Structure (SMILES) | IC50 (Staphylococcus aureus [1]) | MIC (Acinetobacter baumannii [2]) | MIC (Acinetobacter baumannii [3]) | Activity (Staphylococcus aureus [1]) | MIC (Klebsiella pneumoniae [4]) | MIC (Acinetobacter baumannii [5]) | MIC (Acinetobacter baumannii [6]) | MIC (Escherichia coli [7]) | MIC (Acinetobacter baumannii [8]) | MIC (Escherichia coli [9]) | MIC (Acinetobacter baumannii [10]) | MIC (Klebsiella pneumoniae [11]) | MIC (Klebsiella pneumoniae [12]) | MIC (Staphylococcus aureus [13]) | EC50 (Staphylococcus aureus [14]) | EC50 (Staphylococcus aureus [15])
Nc1nccc(-c2c[nH]c3cccc(Br)c23)n1 | > 100 µM | – | – | – | – | – | – | – | – | – | – | – | – | – | – | –
CCCn1cc(-c2ccnc(N)n2)c2ccc(I)cc21.Cl | – | > 200 µM | > 200 µM | inactive | > 200 µM | > 200 µM | > 200 µM | > 200 µM | > 200 µM | > 200 µM | > 200 µM | > 200 µM | > 200 µM | – | – | –
CC(C)Cn1cc(-c2ccnc(N)n2)c2ccc(Br)cc21.Cl | > 100 µM | > 200 µM | > 200 µM | – | > 200 µM | > 200 µM | > 200 µM | > 200 µM | > 200 µM | > 200 µM | > 200 µM | > 200 µM | > 200 µM | – | – | –
Nc1nccc(-c2c[nH]c3c(Br)cccc23)n1 | 99.8 µM | – | – | – | – | – | – | – | – | – | – | – | – | – | – | –
CCCCCn1cc(-c2ccnc(N)n2)c2cc(Br)ccc21.Cl | > 100 µM | > 200 µM | > 200 µM | – | > 200 µM | > 200 µM | > 200 µM | > 200 µM | > 200 µM | > 200 µM | > 200 µM | > 200 µM | > 200 µM | – | – | –
Cl.Nc1nccc(-c2c[nH]c3cc(F)ccc23)n1 | > 100 µM | > 200 µM | > 200 µM | – | > 200 µM | > 200 µM | > 200 µM | > 200 µM | > 200 µM | > 200 µM | > 200 µM | > 200 µM | > 200 µM | – | – | –
CCn1cc(-c2ccnc(N)n2)c2cc(Br)ccc21.Cl | 66.2 µM | > 200 µM | > 200 µM | – | > 200 µM | > 200 µM | > 200 µM | > 200 µM | > 200 µM | > 200 µM | > 200 µM | > 200 µM | > 200 µM | 200 µM | – | –
Cl.Nc1nccc(-c2c[nH]c3ccc(F)cc23)n1 | > 100 µM | > 200 µM | > 200 µM | – | > 200 µM | > 200 µM | > 200 µM | > 200 µM | > 200 µM | > 200 µM | > 200 µM | > 200 µM | > 200 µM | – | – | –
Cc1ccc(S(=O)(=O)n2cc(C(=O)/C=C/N(C)C)c3ccc(I)cc32)cc1 | – | – | – | Active | – | – | – | – | – | – | – | – | – | – | – | –
Cl.Nc1nccc(-c2c[nH]c3ccc(I)cc23)n1 | 49.3 µM | > 200 µM | > 200 µM | – | > 200 µM | > 200 µM | > 200 µM | > 200 µM | > 200 µM | > 200 µM | > 200 µM | > 200 µM | > 200 µM | 200 µM | – | –
CCn1cc(-c2ccnc(N)n2)c2ccc(Br)cc21.Cl | 64 µM | > 200 µM | > 200 µM | – | > 200 µM | > 200 µM | > 200 µM | > 200 µM | > 200 µM | > 200 µM | > 200 µM | > 200 µM | > 200 µM | 200 µM | – | –
CCNc1nccc(-c2cn(C)c3cc(Br)ccc23)n1.Cl | – | > 200 µM | > 200 µM | inactive | > 200 µM | > 200 µM | > 200 µM | > 200 µM | > 200 µM | > 200 µM | > 200 µM | > 200 µM | > 200 µM | – | – | –
Cl.Cn1cc(-c2ccnc(N)n2)c2cc(Br)ccc21 | > 100 µM | > 200 µM | > 200 µM | – | > 200 µM | > 200 µM | > 200 µM | > 200 µM | > 200 µM | > 200 µM | > 200 µM | > 200 µM | > 200 µM | – | – | –
Cl.Nc1nccc(-c2cn(Cc3ccccc3)c3ccc(Br)cc23)n1 | – | > 200 µM | > 200 µM | – | > 200 µM | > 200 µM | > 200 µM | > 200 µM | > 200 µM | > 200 µM | > 200 µM | > 200 µM | > 200 µM | – | – | –
Nc1nccc(-c2c[nH]c3ccc(Br)cc23)n1 | 17.9 µM | – | – | – | – | – | – | – | – | – | – | – | – | 200 µM (≈ 57.8 µg/mL) | 138 µM | 92.1 µM
Cl.Nc1nccc(-c2c[nH]c3cc(I)ccc23)n1 | 42.5 µM | > 200 µM | > 200 µM | – | > 200 µM | > 200 µM | > 200 µM | > 200 µM | > 200 µM | > 200 µM | > 200 µM | > 200 µM | > 200 µM | > 200 µM | – | –
Cl.Cn1cc(-c2ccnc(N)n2)c2ccc(Br)cc21 | 59.6 µM | > 200 µM | > 200 µM | – | > 200 µM | > 200 µM | > 200 µM | > 200 µM | > 200 µM | > 200 µM | > 200 µM | > 200 µM | > 200 µM | 200 µM | – | –
CCCCn1cc(-c2ccnc(N)n2)c2ccc(Br)cc21.Cl | > 100 µM | > 200 µM | > 200 µM | – | > 200 µM | > 200 µM | > 200 µM | > 200 µM | > 200 µM | > 200 µM | > 200 µM | > 200 µM | > 200 µM | – | – | –
Cl.Nc1nccc(-c2c[nH]c3ccc(Cl)cc23)n1 | – | > 200 µM | > 200 µM | inactive | > 200 µM | > 200 µM | > 200 µM | > 200 µM | > 200 µM | > 200 µM | > 200 µM | > 200 µM | > 200 µM | – | – | –
Cc1ccc(S(=O)(=O)n2cc(C(=O)/C=C/N(C)C)c3ccc(F)cc32)cc1 | – | – | – | Active | – | – | – | – | – | – | – | – | – | – | – | –
